Measurements reported in publication PMC7598728 (Biochemistry, 2020).

Key:
Vero cells = assay: Compound cytotoxicity; type: cell-based; conditions: 25 μM, no virus, 3 days, triplicate, values <1 = cytotoxic
Method in brief: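 Vero cells seeded at 1 × 10^4 cells/well were exposed the next day, with no virus, to the DMSO-dissolved test compound. Handling matched the infected viability assay, including the 1 h 37 °C compound pre-incubation step. Viability was read by CellTiter-Fluor after 3 days.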

[1] = tested on: Zika strain MR766 (ZIKV-induced cell killing of Vero cells); assay: Cell viability assay in the presence of virus; type: cell-based, Zika virus; conditions: tested at 25 μM; values over 1 signify inhibition of ZIKV-induced cell killing
Method in brief: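 Vero cells (DMEM, 10% heat-inactivated FBS, 37 °C, 5% CO2) were seeded at 1 × 10^4 cells/well. The next day they were infected with ZIKV that had been pretreated 1 h at 37 °C with the DMSO-dissolved test compound or controls. After 3 days, viability was read by CellTiter-Fluor fluorescence and normalized to infected cells. Run in triplicate.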

[2] = tested on: Zika strain MR766 (infectivity in Vero cells); assay: TCID50 end point dilution infectivity assay; type: cell-based, Zika virus; conditions: tested at 25 μM; activity cutoff <0.6
Method in brief: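 End-point dilution: Vero cells were seeded at 2 × 10^4 cells/well. The next day, medium was replaced with serial dilutions of ZIKV, untreated or pretreated 1 h at 37 °C with the test compound or controls. After 6 days at 37 °C, cells were fixed in 3.7% formaldehyde and stained with crystal violet. Wells were scored for CPE, and TCID50 was calculated by the Reed and Muench method.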

[3] = tested on: Zika-induced caspase 3/7 activity in Vero cells; assay: Caspase activity assay; type: cell-based, Zika virus; conditions: tested at 25 μM; relative to virus alone or virus with DMSO
Method in brief: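 ZIKV MR766 was pre-incubated with the DMSO-dissolved test compound or controls for 1 h at 37 °C, then added to Vero cells seeded at 1 × 10^4 cells/well the previous day (medium removed). Cells were incubated 3 days, viability read first (CellTiter-Fluor), then caspase 3/7 luminescence (Caspase-Glo 3/7). Run in triplicate.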

Q: What does the source list for `C#C[C@@]1(O)[C@H](O)[C@@H](CO)O[C@H]1n1ccc2c(N)ncnc21` [NITD008]?
A: compound cytotoxicity (Vero cells): some cytotoxicity; cell viability (normalized to ZIKV-infected cells) [1]: > 1.0; TCID50 infectivity [2]: < 0.6; caspase activity [3]: suppressed caspase activity

Q: `C[C@H](NC(=O)C(=O)Nc1ccccc1C(C)(C)C)C(=O)N[C@@H](CC(=O)O)C(=O)COc1c(F)c(F)cc(F)c1F` [emricasan] was tested. Which caspase activity [3] did it give?
A: The caspase activity was “suppressed caspase activity”.
